Columns and labels:
Format in all cases: functional
Streptococcus mitis [1] = assay: Antimicrobial activity against Streptococcus mitis ATCC 49456 with gyrA Ser114Gly, and parC Ser52Gly, Asn91Asp, Glu135Asp mutation by broth dilution method
Summary of the method: (§1)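 Ciprofloxacin and levofloxacin MICs were determined by broth dilution following CLSI (formerly NCCLS) guidance. S. pneumoniae ATCC 6303 and ATCC 49619 served as control strains. Reference strains were S. mitis ATCC 49456 and S. oralis ATCC 10557. The clinical isolates came from patients at a Hong Kong teaching hospital.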

Streptococcus mitis [2] = assay: Antimicrobial activity against Streptococcus mitis HK666 with gyrA Ser114Gly, and parC Ser52Gly, Asn91Asp, Glu135Asp mutation by broth dilution method; summary of the method: as §1
Streptococcus oralis [3] = assay: Antimicrobial activity against Streptococcus oralis HK386 with gyrA Ser114Gly, and parC Ser52Gly, Asn91Asp mutation by broth dilution method; summary of the method: as §1
Streptococcus mitis [4] = assay: Antimicrobial activity against Streptococcus mitis HK125807 with gyrA Ser114Gly, and parC Ser52Gly, Asn91Asp mutation by broth dilution method; summary of the method: as §1
Streptococcus viridans [5] = assay: Antimicrobial activity against Viridans streptococcus L7 with gyrA Ser114Gly, gyrB Ser494Thr and parC Ser52Gly, Asn91Asp mutation by broth dilution method; summary of the method: as §1
Streptococcus oralis [6] = assay: Antimicrobial activity against Streptococcus oralis HK619 with gyrA Ser114Gly, and parC Ser52Gly, Asn91Asp mutation by broth dilution method; summary of the method: as §1
Streptococcus oralis [7] = assay: Antimicrobial activity against Streptococcus oralis HK496 with gyrA Ser114Gly, and parC Ser52Gly, Asn91Asp mutation by broth dilution method; summary of the method: as §1
Streptococcus oralis [8] = assay: Antimicrobial activity against Streptococcus oralis HK62 with gyrA Ser114Gly, and parC Ser52Gly, Asn91Asp mutation by broth dilution method; summary of the method: as §1
Streptococcus oralis [9] = assay: Antimicrobial activity against Streptococcus oralis HK579 with gyrA Ser114Gly, and parC Ser52Gly, Asn91Asp mutation by broth dilution method; summary of the method: as §1
Streptococcus mitis [10] = assay: Antimicrobial activity against Streptococcus mitis HK137453 with gyrA Ser114Gly, and parC Ser52Gly, Asn91Asp mutation by broth dilution method; summary of the method: as §1
Streptococcus oralis [11] = assay: Antimicrobial activity against Streptococcus oralis HK123 with gyrA Ser114Gly, and parC Ser52Gly, Asn91Asp mutation by broth dilution method; summary of the method: as §1
Streptococcus oralis [12] = assay: Antimicrobial activity against Streptococcus oralis HK299 with gyrA Ser114Gly, and parC Ser52Gly, Asn91Asp mutation by broth dilution method; summary of the method: as §1
Streptococcus oralis [13] = assay: Antimicrobial activity against Streptococcus oralis HK553 with gyrA Ser114Gly, and parC Ser52Gly, Asn91Asp mutation by broth dilution method; summary of the method: as §1
Streptococcus mitis [14] = assay: Antimicrobial activity against Streptococcus mitis HK467 with gyrA Ser114Gly, Leu155Val and parC Ser52Gly, Asn91Asp, mutation by broth dilution method; summary of the method: as §1
Streptococcus oralis [15] = assay: Antimicrobial activity against Streptococcus oralis ATCC 10557 with gyrA Ser114Gly, and parC Ser52Gly, Asn91Asp mutation by broth dilution method; summary of the method: as §1
Streptococcus oralis [16] = assay: Antimicrobial activity against Streptococcus oralis HK271 with gyrA Ser114Gly, and parC Ser52Gly, Asn91Asp mutation by broth dilution method; summary of the method: as §1
Streptococcus viridans [17] = assay: Antimicrobial activity against Viridans streptococcus L26 gyrA Ser81Phe and parC Lys137Asn mutation by broth dilution method; summary of the method: as §1
Streptococcus mitis [18] = assay: Antimicrobial activity against Streptococcus mitis HK188 with gyrA Ser114Gly, and parC Ser52Gly, Asn91Asp, Glu135Asp mutation by broth dilution method; summary of the method: as §1
Streptococcus mitis [19] = assay: Antimicrobial activity against Streptococcus mitis HK680 with gyrA Ser114Gly, and parC Ser52Gly, Asn91Asp mutation by broth dilution method; summary of the method: as §1
Streptococcus oralis [20] = assay: Antimicrobial activity against Streptococcus oralis HK312 with gyrA Ser114Gly, and parC Ser52Gly, Asn91Asp mutation by broth dilution method; summary of the method: as §1
Streptococcus oralis [21] = assay: Antimicrobial activity against Streptococcus oralis HK417 with gyrA Ser114Gly, and parC Ser52Gly, Asn91Asp mutation by broth dilution method; summary of the method: as §1
Streptococcus viridans [22] = assay: Antimicrobial activity against Viridans streptococcus L17 with gyrA Ser114Gly, gyrB Ser494Thr and parC Ser52Gly, Asn91Asp mutation by broth dilution method; summary of the method: as §1
Streptococcus oralis [23] = assay: Antimicrobial activity against Streptococcus oralis HK574 with gyrA Ser114Gly, Leu155Val, gyrB Ile385Val, Met483Thr, Ser494Thr and parC Ser52Gly, Asn91Asp mutation by broth dilution method; summary of the method: as §1
Streptococcus oralis [24] = assay: Antimicrobial activity against Streptococcus oralis HK300 with gyrA Ser114Gly, and parC Ser52Gly, Asn91Asp mutation by broth dilution method; summary of the method: as §1
Streptococcus oralis [25] = assay: Antimicrobial activity against Streptococcus oralis HK816 with gyrA Ser81Leu, Ser114Gly and parC Ser52Gly, Ser79Tyr, Asn91Asp mutation by broth dilution method; summary of the method: as §1
Streptococcus viridans [26] = assay: Antimicrobial activity against Viridans streptococcus L16 with gyrA Ser114Gly, gyrB Ser494Thr and parC Ser52Gly, Asn91Asp mutation by broth dilution method; summary of the method: as §1
Streptococcus viridans [27] = assay: Antimicrobial activity against Viridans streptococcus L19 with gyrA Ser114Gly, gyrB Ser494Thr, parC Ser52Gly, Asn91Asp and parE Ile460Val mutation by broth dilution method; summary of the method: as §1
Streptococcus mitis [28] = assay: Antimicrobial activity against Streptococcus mitis HK29 with gyrA Ser114Gly, and parC Ser52Gly, Asn91Asp mutation by broth dilution method; summary of the method: as §1
Streptococcus oralis [29] = assay: Antimicrobial activity against Streptococcus oralis HK587 with gyrA Ser114Gly, and parC Ser52Gly, Asn91Asp mutation by broth dilution method; summary of the method: as §1
Streptococcus viridans [30] = assay: Antimicrobial activity against Viridans streptococcus L21 with gyrB Ser494Thr and parC Lys137Asn mutation by broth dilution method; summary of the method: as §1
Streptococcus mitis [31] = assay: Antimicrobial activity against Streptococcus mitis HK141 with gyrA Ser114Gly, and parC Ser52Gly, Asn91Asp mutation by broth dilution method; summary of the method: as §1
Streptococcus mitis [32] = assay: Antimicrobial activity against Streptococcus mitis HK135786 with gyrA Ser114Gly, and parC Ser52Gly, Asn91Asp mutation by broth dilution method; summary of the method: as §1
Streptococcus oralis [33] = assay: Antimicrobial activity against Streptococcus oralis HK232 with gyrA Ser114Gly, and parC Ser52Gly, Asn91Asp mutation by broth dilution method; summary of the method: as §1
Streptococcus oralis [34] = assay: Antimicrobial activity against Streptococcus oralis HK575 with gyrA Ser114Gly, Leu155Val and parC Ser52Gly, Asn91Asp, Pro140Ser mutation by broth dilution method; summary of the method: as §1
Streptococcus viridans [35] = assay: Antimicrobial activity against Viridans streptococcus L18 with gyrA Ser114Gly, Asp142Asn, gyrB Ser494Thr and parE Ile460Val mutation by broth dilution method; summary of the method: as §1
Streptococcus viridans [36] = assay: Antimicrobial activity against Viridans streptococcus L20 with gyrB Ser494Thr, parC Ser52Gly and Asn91Asp mutation by broth dilution method; summary of the method: as §1
Streptococcus mitis [37] = assay: Antimicrobial activity against Streptococcus mitis HK651 with gyrA Ser114Gly, and parC Ser52Gly, Asn91Asp mutation by broth dilution method; summary of the method: as §1
Streptococcus mitis [38] = assay: Antimicrobial activity against Streptococcus mitis HK677 with gyrA Ser81Leu, Ser114Gly, gyrB Ser494Thr, parC Ser52Gly, Asp83Tyr, Asn91Asp and parE Arg447Ser mutation by broth dilution method; summary of the method: as §1
Streptococcus mitis [39] = assay: Antimicrobial activity against Streptococcus mitis HK260 with gyrA Ser114Gly, and parC Ser52Gly, Asn91Asp mutation by broth dilution method; summary of the method: as §1
Streptococcus viridans [40] = assay: Antimicrobial activity against Viridans streptococcus L2 with gyrA Ser114Gly, gyrB Ser494Thr and parC Ser52Gly, Asn91Asp mutation by broth dilution method; summary of the method: as §1
Streptococcus oralis [41] = assay: Antimicrobial activity against Streptococcus oralis HK122 with gyrA Ser114Gly, and parC Ser52Gly, Asn91Asp mutation by broth dilution method; summary of the method: as §1
Streptococcus oralis [42] = assay: Antimicrobial activity against Streptococcus oralis HK51with gyrA Ser114Gly, and parC Ser52Gly, Asn91Asp mutation by broth dilution method; summary of the method: as §1
Streptococcus oralis [43] = assay: Antimicrobial activity against Streptococcus oralis HK754 with gyrA Ser81Leu, Ser114Gly, gyrB Ser494Thr, parC Ser52Gly, Asp83Tyr, Asn91Asp and parE Arg447Ser mutation by broth dilution method; summary of the method: as §1

Compound: C[C@H]1COc2c(N3CCN(C)CC3)c(F)cc3c(=O)c(C(=O)O)cn1c23.C[C@H]1COc2c(N3CCN(C)CC3)c(F)cc3c(=O)c(C(=O)O)cn1c23.O [LEVOFLOXACIN]
- MIC (Streptococcus mitis [1]): 1 µg/mL
- MIC (Streptococcus mitis [2]): 2 µg/mL
- MIC (Streptococcus oralis [3]): 2 µg/mL
- MIC (Streptococcus mitis [4]): 1 µg/mL
- MIC (Streptococcus viridans [5]): 2 µg/mL
- MIC (Streptococcus oralis [6]): 2 µg/mL
- MIC (Streptococcus oralis [7]): 1 µg/mL
- MIC (Streptococcus oralis [8]): 1 µg/mL
- MIC (Streptococcus oralis [9]): 2 µg/mL
- MIC (Streptococcus mitis [10]): 1 µg/mL
- MIC (Streptococcus oralis [11]): 1 µg/mL
- MIC (Streptococcus oralis [12]): 2 µg/mL
- MIC (Streptococcus oralis [13]): 1 µg/mL
- MIC (Streptococcus mitis [14]): 1 µg/mL
- MIC (Streptococcus oralis [15]): 1 µg/mL
- MIC (Streptococcus oralis [16]): 1 µg/mL
- MIC (Streptococcus viridans [17]): 16 µg/mL
- MIC (Streptococcus mitis [18]): 0.5 µg/mL
- MIC (Streptococcus mitis [19]): 1 µg/mL
- MIC (Streptococcus oralis [20]): 1 µg/mL
- MIC (Streptococcus oralis [21]): 1 µg/mL
- MIC (Streptococcus viridans [22]): 1 µg/mL
- MIC (Streptococcus oralis [23]): 2 µg/mL
- MIC (Streptococcus oralis [24]): 1 µg/mL
- MIC (Streptococcus oralis [25]): 32 µg/mL
- MIC (Streptococcus viridans [26]): 1 µg/mL
- MIC (Streptococcus viridans [27]): 2 µg/mL
- MIC (Streptococcus mitis [28]): 2 µg/mL
- MIC (Streptococcus oralis [29]): 2 µg/mL
- MIC (Streptococcus viridans [30]): 2 µg/mL
- MIC (Streptococcus mitis [31]): 0.5 µg/mL
- MIC (Streptococcus mitis [32]): 1 µg/mL
- MIC (Streptococcus oralis [33]): 1 µg/mL
- MIC (Streptococcus oralis [34]): 1 µg/mL
- MIC (Streptococcus viridans [35]): 2 µg/mL
- MIC (Streptococcus viridans [36]): 2 µg/mL
- MIC (Streptococcus mitis [37]): 0.5 µg/mL
- MIC (Streptococcus mitis [38]): ≥ 32 µg/mL
- MIC (Streptococcus mitis [39]): < 0.25 µg/mL
- MIC (Streptococcus viridans [40]): 2 µg/mL
- MIC (Streptococcus oralis [41]): 1 µg/mL
- MIC (Streptococcus oralis [42]): 2 µg/mL
- MIC (Streptococcus oralis [43]): ≥ 32 µg/mL
